Test results: ChEMBL document CHEMBL1123641, “Antiulcer agents. 2. Gastric antisecretory, cytoprotective, and metabolic properties of substituted imidazo[1,2-a]pyridines and analogues” (J Med Chem, 1987)

Legend:
Format in all cases: functional
[1] = system: Canis familiaris; assay: Antisecretory activity in histamine stimulated dogs following 5 mg/kg i.v. administration.; settings: Canis lupus familiaris, route intravenous
Summary of the method: (§1)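 Adult mongrel dogs with surgically prepared Heidenhain pouches, acid secretion stimulated with histamine. Compound given intravenously (0.1-5 mg/kg range). Acid output reduction is expressed relative to the nondrug-treated control value in the same animal, each dog serving as its own control. Unless noted otherwise, one dog per compound. ED50 is the iv dose reducing acid output to 50% of control.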

[2] = species: Rattus norvegicus; assay: Cytoprotective activity in rats against the ethyl alcohol stimulated ulcers measured as effective dose
Summary of the method: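 Rats were dosed orally at 1–30 mg/kg, 30 min before an oral challenge of absolute ethanol. Ethanol-induced gastric lesions were scored 1 h later, and an effective dose was estimated.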

[3] = system: Rattus norvegicus; assay: Antisecretory activity in pylorus ligated rats at a 40 mg/kg dose administered intraperitoneally; settings: ip, route intraperitoneal
Summary of the method: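 Pylorus-ligated rats, six per compound and eight controls. Compound given intraperitoneally at 40 mg/kg at the time of ligation. Reduction in acid output measured over 4 h.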

[4] = system: Canis familiaris; assay: Antisecretory activity in histamine stimulated dogs at 2 mg/kg dose administered intravenously; settings: Canis lupus familiaris, route intravenous; summary of the method: as §1
[5] = system: Canis familiaris; assay: Antisecretory activity in histamine stimulated dogs at 8 mg/kg dose administered orally; settings: Canis lupus familiaris, route oral
Summary of the method: (§2)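 Heidenhain pouch mongrel dogs, histamine-stimulated acid secretion. Compound given orally at 2–8 mg/kg. Reduction in acid output is relative to the same animal's own nondrug control, since histamine response depends on pouch size. Usually a single dog per compound. Oral ED50 is the dose reducing acid output to 50% of control.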

[6] = system: Canis familiaris; assay: Antisecretory activity in histamine stimulated dogs at 4 mg/kg dose administered orally; settings: Canis lupus familiaris, route oral; summary of the method: as §2
[7] = system: Canis familiaris; assay: Antisecretory activity in histamine stimulated dogs at 2 mg/kg dose administered orally; settings: Canis lupus familiaris, route oral; summary of the method: as §2

**Q.** For `Cc1nc2c(OCc3ccccc3)cccn2c1NCc1ccccc1`, which inhibition in vivo at 5 mg/kg [1] is on record?
**A.** 0%

**Q.** And the ED50 [2]?
**A.** 2.5 mg/kg

**Q.** What about the inhibition in vivo at 40 mg/kg [3] of the same compound?
**A.** 48%

**Q.** For `Cc1nc2n(c1CC#N)CCCC2OCc1ccccc1` (configuration not stated), which inhibition in vivo at 5 mg/kg [1] is on record?
**A.** 0%

**Q.** What about the inhibition in vivo at 40 mg/kg [3] of the same compound?
**A.** 44%

**Q.** `Cc1nc2c(CCc3ccccc3)nccn2c1N` was tested. Which inhibition in vivo at 5 mg/kg [1] did it give?
**A.** 18%

**Q.** How did the inhibition in vivo at 2 mg/kg [4] turn out when `CCCCc1nc2c(OCc3ccccc3)cccn2c1N` was run?
**A.** 45%

**Q.** And the inhibition in vivo at 8 mg/kg [5]?
**A.** 0%

**Q.** What about the ED50 [2] of the same compound?
**A.** 7.5 mg/kg

**Q.** What about the inhibition in vivo at 40 mg/kg [3] of the same compound?
**A.** 26%

**Q.** What does the source list for `CC(C)c1nc2c(OCc3ccccc3)cccn2c1N`?
**A.** inhibition in vivo at 2 mg/kg [4]: 24%; inhibition in vivo at 8 mg/kg [5]: 0%; ED50 [2]: 2.7 mg/kg; inhibition in vivo at 40 mg/kg [3]: 0%

**Q.** `Cc1nc2c(OCc3ccccc3)cccn2c1NC(C)C` was tested. Which inhibition in vivo at 5 mg/kg [1] did it give?
**A.** 0%

**Q.** What about the ED50 [2] of the same compound?
**A.** 16 mg/kg

**Q.** And the inhibition in vivo at 40 mg/kg [3]?
**A.** 18%

**Q.** Which results are given for `Cc1nc2c(SCc3ccccc3)cccn2c1N`?
**A.** inhibition in vivo at 2 mg/kg [4]: 0%; inhibition in vivo at 8 mg/kg [5]: 11%; ED50 [2]: 5.7 mg/kg; inhibition in vivo at 40 mg/kg [3]: 0%

**Q.** `Cc1nc2c(CCc3ccccc3)cccn2c1O` was tested. Which inhibition in vivo at 2 mg/kg [4] did it give?
**A.** 0%

**Q.** And the ED50 [2]?
**A.** 9.6 mg/kg

**Q.** And the inhibition in vivo at 40 mg/kg [3]?
**A.** 32%

**Q.** How did the inhibition in vivo at 2 mg/kg [4] turn out when `Cc1nc2c(OCc3ccccc3)cccn2c1NC(=O)OCc1ccccc1` was run?
**A.** 82%

**Q.** And the inhibition in vivo at 4 mg/kg [6]?
**A.** 17%

**Q.** What about the inhibition in vivo at 40 mg/kg [3] of the same compound?
**A.** 8%

**Q.** How did the inhibition in vivo at 4 mg/kg [6] turn out when `Cc1ccn2c(N)c(C)nc2c1OCc1ccccc1` was run?
**A.** 36%

**Q.** What about the inhibition in vivo at 8 mg/kg [5] of the same compound?
**A.** 64%

**Q.** What about the ED50 [2] of the same compound?
**A.** 13.5 mg/kg

**Q.** And the inhibition in vivo at 40 mg/kg [3]?
**A.** 60%

**Q.** For `Cc1nc2c(OCc3ccccc3)cccn2c1CN`, which inhibition in vivo at 5 mg/kg [1] is on record?
**A.** 49%

**Q.** And the inhibition in vivo at 8 mg/kg [5]?
**A.** 9%

**Q.** And the inhibition in vivo at 40 mg/kg [3]?
**A.** 46%

**Q.** What does the source list for `Cc1nc2c(Oc3ccccc3)cccn2c1N`?
**A.** inhibition in vivo at 2 mg/kg [4]: 40%; inhibition in vivo at 8 mg/kg [5]: 19%; ED50 [2]: 5 mg/kg; inhibition in vivo at 40 mg/kg [3]: 34%

**Q.** For `Cc1nc2c(OCc3ccsc3)cccn2c1N`, which inhibition in vivo at 2 mg/kg [4] is on record?
**A.** 82%

**Q.** What about the inhibition in vivo at 2 mg/kg [7] of the same compound?
**A.** 29%

**Q.** What about the inhibition in vivo at 4 mg/kg [6] of the same compound?
**A.** 86%

**Q.** And the inhibition in vivo at 8 mg/kg [5]?
**A.** 88%

**Q.** What about the ED50 [2] of the same compound?
**A.** 8.4 mg/kg

**Q.** And the inhibition in vivo at 40 mg/kg [3]?
**A.** 52%

**Q.** `CC(=O)Nc1c(C)nc2c(CCc3ccccc3)cccn12` was tested. Which inhibition in vivo at 5 mg/kg [1] did it give?
**A.** 3%

**Q.** What about the inhibition in vivo at 8 mg/kg [5] of the same compound?
**A.** 16%

**Q.** What about the ED50 [2] of the same compound?
**A.** 12 mg/kg

**Q.** And the inhibition in vivo at 40 mg/kg [3]?
**A.** 40%

**Q.** What does the source list for `CCNc1c(C)nc2c(OCc3ccccc3)nccn12`?
**A.** inhibition in vivo at 5 mg/kg [1]: 0%; ED50 [2]: 6 mg/kg; inhibition in vivo at 40 mg/kg [3]: 48%

**Q.** With `Cc1nc2c(OCc3ccccc3)ccc(C)n2c1CC#N.Cl` as the compound, how does the inhibition in vivo at 4 mg/kg [6] read?
**A.** 11%

**Q.** What about the inhibition in vivo at 5 mg/kg [1] of the same compound?
**A.** 0%

**Q.** What about the ED50 [2] of the same compound?
**A.** 8 mg/kg

**Q.** For `Cc1nc2cc(CCc3ccccc3)ccn2c1N`, which inhibition in vivo at 2 mg/kg [4] is on record?
**A.** 17%

**Q.** And the inhibition in vivo at 8 mg/kg [5]?
**A.** 0%

**Q.** What about the ED50 [2] of the same compound?
**A.** 5.2 mg/kg

**Q.** What about the inhibition in vivo at 40 mg/kg [3] of the same compound?
**A.** 50%

**Q.** Which results are given for `Cc1nc2c(OCCc3ccccc3)cccn2c1N`?
**A.** inhibition in vivo at 2 mg/kg [4]: 39%; inhibition in vivo at 8 mg/kg [5]: 39%; ED50 [2]: 5.2 mg/kg; inhibition in vivo at 40 mg/kg [3]: 56%

**Q.** Which inhibition in vivo at 5 mg/kg [1] does the source give for `CC(C)(C)c1nc2c(OCc3ccccc3)cccn2c1N` here?
**A.** 2%

**Q.** What about the inhibition in vivo at 8 mg/kg [5] of the same compound?
**A.** 0%

**Q.** What about the ED50 [2] of the same compound?
**A.** 15 mg/kg

**Q.** And the inhibition in vivo at 40 mg/kg [3]?
**A.** 0%

**Q.** For `Cc1nc2c(NCc3ccccc3)cccn2c1N`, which inhibition in vivo at 2 mg/kg [4] is on record?
**A.** 98%

**Q.** And the inhibition in vivo at 8 mg/kg [5]?
**A.** 89%

**Q.** What about the ED50 [2] of the same compound?
**A.** 9.6 mg/kg

**Q.** And the inhibition in vivo at 40 mg/kg [3]?
**A.** 84%

**Q.** With `Cc1nc2c(OCc3ccccc3)cccn2c1N(C)C` as the compound, how does the inhibition in vivo at 2 mg/kg [4] read?
**A.** 85%

**Q.** What about the inhibition in vivo at 8 mg/kg [5] of the same compound?
**A.** 72%

**Q.** And the ED50 [2]?
**A.** 2.8 mg/kg

**Q.** And the inhibition in vivo at 40 mg/kg [3]?
**A.** 76%

**Q.** With `Cc1nc2c(OCc3ccccn3)cccn2c1N` as the compound, how does the inhibition in vivo at 8 mg/kg [5] read?
**A.** 15%

**Q.** And the ED50 [2]?
**A.** 2.3 mg/kg

**Q.** What about the inhibition in vivo at 40 mg/kg [3] of the same compound?
**A.** 16%
